The text below walks through data of ChEMBL document CHEMBL4725312, “Pre-clinical evidences of the antileishmanial effects of diselenides and selenocyanates” (Bioorg Med Chem Lett, 2020).

For test [1], the system named is THP-1. The test can be described thus: Cytotoxicity against human THP-1 cells assessed as reduction in cell viability incubated for 24 hrs. The format is cell-based. Conditions: THP-1, 24 h.
A short description of test [2]: Ratio of IC50 for human THP1 cells to IC50 for axenic amastigote state of Leishmania infantum. Summed up:
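Selectivity index was calculated as the THP-1 cytotoxicity IC50 (24 h exposure) divided by the IC50 against L. infantum amastigotes.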

The subject of test [3] is Leishmania infantum. The test can be described thus: Antileishmanial activity against axenic amastigote state of Leishmania infantum incubated for 24 hrs. The format is functional, organism-based.
A short description of test [4]: Inhibition of trypanothione reductase (unknown origin). Summed up:
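Trypanothione reductase inhibition was expressed as IC50, with mepacrine run alongside as the positive-control TryR inhibitor.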

In test [5] the test system is Leishmania infantum. The test can be described thus: Antileishmanial activity against axenic amastigote state of Leishmania infantum infected in human THP-1 cells at 3 uM incubated for 48 hrs. The format is functional, organism-based. Summed up: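 THP-1 cells infected with L. infantum amastigotes were exposed to compounds at 3 μM for 48 h. Infection rate was the read-out, with autofluorescence correction applied, and results were reported as means.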

Test [6] can be described thus: Ratio of IC50 for mepacrine to IC50 for test compound for inhibition of trypanothione reductase (unknown origin). Put shortly:
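Trypanothione reductase inhibition assay, with mepacrine run alongside as the positive-control TryR inhibitor. The value is mepacrine IC50 divided by test-compound IC50 in the same assay.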

The structures appear in SMILES notation. Active and inactive are the calls of the source. No cut-off for these calls is given here. Bounds are passed on as bounds.

`O=C(O)CCC(=O)Nc1ccc([Se][Se]c2ccc(NC(=O)CCC(=O)O)cc2)cc1`: the IC50 (in general, the concentration that inhibits the measured activity by half) was > 25 µM in test [1] and 7.9 µM in test [3]. The “Ratio IC50” value in test [2] is >3.16.
The matching figures for `O=C(NC(=[Se])Nc1ccc([Se][Se]c2ccc(NC(=[Se])NC(=O)c3cc4ccccc4s3)cc2)cc1)c1cc2ccccc2s1`: > 25 µM, 14.6 µM and >1.71.
With `O=C1c2ccccc2C(=O)N1c1ccc([Se][Se]c2ccc(N3C(=O)c4ccccc4C3=O)cc2)cc1`, the IC50 in test [1] was 23 µM; in test [4], 21.8 µM; in test [3], 2.07 µM. Further, the result in test [5] was Active. Further, in test [2], the “Ratio IC50” value is 11.08.
Regarding `O=C(NC(=[Se])Nc1ccc([Se][Se]c2ccc(NC(=[Se])NC(=O)c3cccs3)cc2)cc1)c1cccs1`, the values for the IC50 in test [1] and in test [3] were 22.2 µM and 4.55 µM, respectively. In addition, the “Ratio IC50” value in test [2] is on record as 4.87.
In the case of `O=C(O)C1C2C=CC(O2)C1C(=O)Nc1ccc([Se][Se]c2ccc(NC(=O)C3C4C=CC(O4)C3C(=O)O)cc2)cc1` (centres undefined), the results for the half-maximal inhibitory concentration (IC50) in test [1], in test [4] and in test [3] were > 25 µM, 25 µM and 1.31 µM, respectively. Also, the outcome in test [5] was Active. In addition, the “Ratio IC50” value in test [2] is >19.13.
Regarding `O=C(NC(=[Se])Nc1ccc([Se][Se]c2ccc(NC(=[Se])NC(=O)c3sccc3Cl)cc2)cc1)c1sccc1Cl`, the half-maximal inhibitory concentration (IC50) in test [1] was > 25 µM; in test [3], 5.57 µM. Also, the “Ratio IC50” value in test [2] was >4.48.
For `O=C(NC(=[Se])Nc1ccc([Se][Se]c2ccc(NC(=[Se])NC(=O)c3cc4ccccc4nc3-c3ccccc3)cc2)cc1)c1cc2ccccc2nc1-c1ccccc1`, in that order: 8.5 µM, 6.18 µM and 1.34.
Turning to `CCCCCCCCCCCCCCCCCCOCC(COP(=O)([O-])OCC[N+](C)(C)C)OC` (centres undefined) [EDELFOSINE], the result in test [5] was Active. Moreover, the “Ratio IC50” value in test [2] is 6.01.
Turning to `O=C(O)/C=C\C(=O)Nc1ccc([Se][Se]c2ccc(NC(=O)/C=C\C(=O)O)cc2)cc1`, the IC50 in test [1] and in test [3] was > 25 µM each time.
For the compound `COc1cc(OC)cc(C(=O)NC(=[Se])Nc2ccc([Se][Se]c3ccc(NC(=[Se])NC(=O)c4cc(OC)cc(OC)c4)cc3)cc2)c1`, the IC50 is > 25 µM in test [1] and 9.22 µM in test [3]. Further, the “Ratio IC50” value in test [2] was >2.77.
As to `O=C(NC(=[Se])Nc1ccc([Se][Se]c2ccc(NC(=[Se])NC(=O)c3cnc4ccccc4c3)cc2)cc1)c1cnc2ccccc2c1`, the IC50 in test [1] was determined as 12.8 µM; in test [3] it was 3.08 µM. For the same compound, the “Ratio IC50” value in test [2] is 4.15.
In the case of `O=C(NC(=[Se])Nc1ccc([Se][Se]c2ccc(NC(=[Se])NC(=O)c3ccc4c(c3)OCO4)cc2)cc1)c1ccc2c(c1)OCO2`, the results for the IC50 in test [1] and in test [3] were 13.5 µM and 9.98 µM, respectively. In test [2], the “Ratio IC50” value is recorded as 1.35.
Regarding `O=C(NC(=[Se])Nc1ccc([Se][Se]c2ccc(NC(=[Se])NC(=O)c3ccco3)cc2)cc1)c1ccco1`, the results for the IC50 in test [1], in test [4] and in test [3] were 7.44 µM, 9.22 µM and 0.67 µM, respectively. Besides, in test [5], the outcome was Active. In test [2], the “Ratio IC50” value worked out at 11.19.
As to `N#C[Se]c1ccc(NC(=O)c2ccccc2C(=O)O)cc1`, the 50% inhibitory concentration (IC50) in test [1] and in test [3] was > 25 µM in each case.
As to `CCCCCCCCCCCCCCCCOP(=O)([O-])OCC[N+](C)(C)C` [MILTEFOSINE], in test [2], the “Ratio IC50” value was 6.51.
With `N#C[Se]c1ccc(NC(=O)/C=C\C(=O)O)cc1`, the IC50 in test [1] and in test [3] was > 25 µM throughout.
As to `O=C(NC(=[Se])Nc1ccc([Se][Se]c2ccc(NC(=[Se])NC(=O)c3ccc([N+](=O)[O-])cc3)cc2)cc1)c1ccc([N+](=O)[O-])cc1`, the 50% inhibitory concentration (IC50) in test [1] is > 25 µM; in test [3] it was 2.27 µM. For the same compound, in test [2], the “Ratio IC50” value is given as >11.01.
Consider `O=C(NC(=[Se])Nc1ccc([Se][Se]c2ccc(NC(=[Se])NC(=O)c3ccccc3)cc2)cc1)c1ccccc1`, for which the 50% inhibitory concentration (IC50) in test [1] and in test [3] was > 25 µM in each case.
As to `O=C1COCC(=O)N1c1ccc([Se][Se]c2ccc(N3C(=O)COCC3=O)cc2)cc1`, the half-maximal inhibitory concentration (IC50) in test [1] is 8.53 µM; in test [3], 10.4 µM. For the same compound, in test [2], the “Ratio IC50” value worked out at 0.82.
In the case of `N#C[Se]c1ccc(NC(=O)CCC(=O)O)cc1`, the IC50 in test [1] was > 25 µM; in test [3] it was 11.3 µM. Moreover, in test [2], the “Ratio IC50” value is listed as >2.2.
For `Cc1ccc(C(=O)NC(=[Se])Nc2ccc([Se][Se]c3ccc(NC(=[Se])NC(=O)c4ccc(C)cc4)cc3)cc2)cc1`, in that order: > 25 µM, 15 µM and >1.66.
For the compound `O=C(O)COCC(=O)Nc1ccc([Se][Se]c2ccc(NC(=O)COCC(=O)O)cc2)cc1`, the half-maximal inhibitory concentration (IC50) is > 25 µM in test [1] and 12.1 µM in test [3]. Further, the “Ratio IC50” value in test [2] is reported as >2.06.
For `O=C(O)c1ccccc1C(=O)Nc1ccc([Se][Se]c2ccc(NC(=O)c3ccccc3C(=O)O)cc2)cc1`, in that order: > 25 µM, 4.57 µM and >5.47.
As to `CSc1ccc(C(=O)NC(=[Se])Nc2ccc([Se][Se]c3ccc(NC(=[Se])NC(=O)c4ccc(SC)cc4)cc3)cc2)cc1`, the results for the IC50 in test [1] and in test [3] were > 25 µM and 13.5 µM, respectively. For the same compound, the “Ratio IC50” value in test [2] was >1.85.
For `N#C[Se]c1ccc(NC(=O)c2nccnc2C(=O)O)cc1`, the IC50 in test [1] and in test [3] was > 25 µM in each case.
With `N#C[Se]c1ccc(NC(=O)COCC(=O)O)cc1`, the concentration for half-maximal inhibition (IC50) in test [1] and in test [3] was > 25 µM in each case.
Turning to `N#C[Se]c1ccc(NC(=O)C2C3C=CC(O3)C2C(=O)O)cc1` (centres undefined), the values for the concentration for half-maximal inhibition (IC50) in test [1], in test [4] and in test [3] were 21.5 µM, 0.54 µM and 3.22 µM, respectively. For the same compound, in test [5], the outcome was inactive. The “Ratio IC50” value in test [2] was determined as 7.76; in test [6] it was 30.
As to `N#C[Se]c1ccc(NC(=O)C2CCCCC2C(=O)O)cc1` (centres undefined), the 50% inhibitory concentration (IC50) in test [1] is > 25 µM; in test [3] it was 10.6 µM. Further, in test [2], the “Ratio IC50” value was >2.35.
Turning to `O=C(NC(=[Se])Nc1ccc([Se][Se]c2ccc(NC(=[Se])NC(=O)c3ccc(Cl)cc3)cc2)cc1)c1ccc(Cl)cc1`, the IC50 in test [1] and in test [3] was > 25 µM throughout.
As for `O=C(O)C1CCCCC1C(=O)Nc1ccc([Se][Se]c2ccc(NC(=O)C3CCCCC3C(=O)O)cc2)cc1` (centres undefined), the values for the IC50 in test [1], in test [4] and in test [3] were > 25 µM, 18.5 µM and 2.03 µM, respectively. In test [5], the result was Active. In test [2], the “Ratio IC50” value is recorded as >12.31.
As to `CCN(CC)CCCC(C)Nc1c2ccc(Cl)cc2nc2ccc(OC)cc12` (centres undefined) [QUINACRINE], in test [4], the IC50 worked out at 17 µM.
In the case of `N#C[Se]c1ccc(NC(=O)c2ccccc2-c2ccccc2C(=O)O)cc1`, the IC50 in test [1] was > 25 µM; in test [3] it was 10.7 µM. The “Ratio IC50” value in test [2] is recorded as >2.34.
For `O=C(NC(=[Se])Nc1ccc([Se][Se]c2ccc(NC(=[Se])NC(=O)c3ccno3)cc2)cc1)c1ccno1`, in that order: 1.07 µM, 0.35 µM and 3.1.
Regarding `O=C1C=CC(=O)N1c1ccc([Se][Se]c2ccc(N3C(=O)C=CC3=O)cc2)cc1`, the IC50 in test [1] stood at 15.2 µM; in test [4], 0.23 µM; in test [3] it was 1.54 µM. Moreover, the result in test [5] was Active. For the same compound, the figures for the “Ratio IC50” value in test [2] and in test [6] were 9.91 and 30, respectively.
